This is a sample that favours compounds with a hit; in the whole collection about 2.9% have one here.
OX1R antag-1 = blocks the human orexin 1 receptor; OX1R-expressing cells, FRET antagonist read-out; inhibition, % at 6.6 µM; hit rate 1.8% among 330,000; AID 485270; in the data active = inhibition mostly above about 38%, no sharp cut-off; inactive = mostly below about 40%
Target sequence (O43613 whole entry, looked up): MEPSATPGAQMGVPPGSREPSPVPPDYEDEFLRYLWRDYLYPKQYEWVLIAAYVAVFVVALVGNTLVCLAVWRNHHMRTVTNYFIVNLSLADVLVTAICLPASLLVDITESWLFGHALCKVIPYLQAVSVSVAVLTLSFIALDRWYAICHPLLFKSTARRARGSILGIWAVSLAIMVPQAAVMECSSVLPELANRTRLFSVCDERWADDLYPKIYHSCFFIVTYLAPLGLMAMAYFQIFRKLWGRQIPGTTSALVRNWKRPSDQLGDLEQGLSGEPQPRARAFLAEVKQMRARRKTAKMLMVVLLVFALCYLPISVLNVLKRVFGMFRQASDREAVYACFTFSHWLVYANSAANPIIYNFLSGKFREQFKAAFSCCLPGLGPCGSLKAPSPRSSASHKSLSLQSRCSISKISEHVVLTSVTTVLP
M1 PAM parental = counter-screen for M1 PAMs: effect in parental CHO-K1 cells; ATP EC20, Fluo-8 calcium fluorescence; 0% at ATP EC20, 100% at ATP max; activation, % at 3 µM; hit rate 0.02% among 360,000; AID 602247;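 active = activation above the run cutoff, the mean activation of all test compounds plus 3 SD, cut at about 40% in these data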;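 note: peak over basal fluorescence ratio in a 140 s read after ATP addition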
CHO-K1 Ca ag = M1 agonist counterscreen hit in parental CHO-K1 cells; activation, % at 3 µM; hit rate 0.48% among 360,000; Fluo-8 calcium fluorescence; scaled to maximal ATP response, vehicle zero; in the data active = activation above about 15%;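 note: untransfected CHO-K1 host cells lacking M1 receptor as counterscreen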
CHO parental Ca = signal in parental CHO cells, OX1R antagonist counter-screen. hit rate 0.63% among 330,000. AID 463079. parental CHO-K1, ATP-induced calcium, Fluo-8 fluorescence. inhibition, % at 5.6 µM;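 active = inhibition above that plate's mean sample inhibition plus 3 SD, cut at about 26% in these data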
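Test system: untransfected parental CHO cell line; also added: ATP stimulus; dosing: 5.6 µM, single dose; signal: calcium-sensitive Fluo-8 fluorescence; measure: percent inhibition of ATP-evoked calcium rise, normalized to controls; benchmarks: low control ATP plus DMSO, high control DMSO only; replication: one well per compound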
OX1R antag-2 = antagonists of human orexin 1 receptor | inhibition, % at 5 µM | CHO/OX1R cells, Fluo-8 calcium fluorescence, orexin A | hit rate 0.43% among 330,000;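 active = inhibition above its plate's threshold, mean inhibition of all tested compounds on the plate plus 3 SD, cut at about 37% in these data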
CHO-K1 Ca antag = counter-screen for M1 antagonists: effect in parental CHO-K1 cells. hit rate 0.6% among 360,000. ATP-induced calcium, Fluo-8 fluorescence. inhibition, % at 3 µM;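 active = inhibition above a per-plate cutoff, the plate's mean sample inhibition plus 3 SD, cut at about 24% in these data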
OX1R HTRF conf = confirmation of human orexin 1 receptor antagonists, HTRF format | hit rate 49% among 1,800 | AID 492964 | inhibition, % at 6.6 µM | OX1R-expressing cells, HTRF antagonist assay | shares compounds with OX1R antag-1; in the data active = inhibition above about 55%;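 note: CHO cells expressing OX1R stimulated with orexin A at about EC80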
CHO-K1 HTRF cnt = counter-screen: parental CHO-K1 HTRF response | shares compounds with OX1R antag-1 | inhibition, % at 6.6 µM | parental CHO-K1 cells, HTRF counterscreen | hit rate 48% among 1,800 | AID 493232; in the data active = inhibition above about 17%
Each line names hits and unclear results; the compound was inactive in the other large screens (follow-up assays come after a bar, where shown).

Cc1oc(-c2ccc(-c3ccccc3)cc2)nc1CN(CCO)C(C)C	none
CCN1CCCC1CNC(=O)C(=O)NC (stereo not drawn)	none
O=C(O)CCNc1ccc(NCCC(=O)O)c2c1C(=O)c1ccccc1C2=O	OX1R antag-1 104 | OX1R HTRF conf 61 | CHO-K1 HTRF cnt 86
CCN(CC)S(=O)(=O)c1ccc2c3c(cccc13)C(=O)N2	none
Oc1cc(Nc2cccnc2)cc2cccnc12	none
CCC(=O)NC1=C(Nc2ccc(N)cc2)C(=O)c2ccccc2C1=O	OX1R antag-1 82.1 | OX1R HTRF conf 71.1 | CHO-K1 HTRF cnt 120.9
Cc1cc(=O)n2[nH]c(=O)c(N=Nc3ccccc3)c2[nH]1	OX1R antag-1 126 | OX1R HTRF conf inactive | CHO-K1 HTRF cnt 58
O=C(COC(=O)c1ccc([N+](=O)[O-])o1)NC1CCCC1	none
C/C(=N\NC(=O)CCC(=O)Nc1ccc(C)c(C)c1)C1CC1	none (no result: OX1R antag-1, CHO parental Ca, OX1R antag-2)
O=C(CN1C(=O)S/C(=C/c2ccc(N3CCOCC3)cc2)C1=O)N1CCOCC1	OX1R antag-1 85 | OX1R HTRF conf inactive | CHO-K1 HTRF cnt 47
CCOC(=O)N1CCN(c2cc(C)c(C(C)=O)cc2F)CC1	none
O=[N+]([O-])c1cccc(/C=C/c2nc3ccc([N+](=O)[O-])cc3[nH]2)c1	OX1R antag-1 102 | OX1R HTRF conf inactive | CHO-K1 HTRF cnt inactive
CC(=O)c1ccc(S(=O)(=O)NC2CC2)cc1	none
O=C(O)CCCCCNc1ccc2nsnc2c1[N+](=O)[O-]	OX1R antag-1 117 | OX1R HTRF conf 74 | CHO-K1 HTRF cnt 112
Cc1oc2c(c1C(=O)O)C(=O)c1ccccc1C2=O	OX1R antag-1 97.3 | OX1R HTRF conf 71.9 | CHO-K1 HTRF cnt 85.9
C[C@@H](C(=O)Nc1ccc2ccccc2c1)[C@H]1C[C@]1(C)[C@H](NC(=O)c1cccnc1)c1ccccc1	OX1R antag-1 80 (no result: M1 PAM parental, CHO-K1 Ca ag, CHO-K1 Ca antag) | OX1R HTRF conf 72 | CHO-K1 HTRF cnt inactive
CC(C)N(Cc1nc(-c2ccccc2)no1)C(=O)Cc1ccccc1	OX1R antag-1 78.2 | OX1R HTRF conf inactive | CHO-K1 HTRF cnt inactive
O=C(NCCCCC(NC(=O)c1ccc([N+](=O)[O-])cc1)C(=O)O)c1ccc([N+](=O)[O-])cc1 (stereo not drawn)	OX1R antag-1 137 | OX1R HTRF conf inactive | CHO-K1 HTRF cnt 58
O=C1c2c([N+](=O)[O-])cc([N+](=O)[O-])cc2S(=O)N1Cc1ccccc1 (stereo not drawn)	OX1R antag-1 105 | OX1R HTRF conf inactive | CHO-K1 HTRF cnt 86
S=C(Nc1ccc(Oc2ccccc2)cc1)NC1CCCCCC1	none
CCN(CC)CCNc1cc(C)nc2c1C(=O)C(=O)C=C2N1CCCCC1	OX1R antag-1 82.5 | OX1R HTRF conf inactive | CHO-K1 HTRF cnt 75.6
COCCCn1cnc2oc3nc4ccccc4nc3c2c1=O	OX1R antag-1 85 | OX1R HTRF conf 67 | CHO-K1 HTRF cnt 107
CN(CCO)c1cc(NCCCN2CCC(Cc3ccccc3)CC2)c2nonc2c1[N+](=O)[O-]	OX1R antag-1 84.8 | OX1R HTRF conf 62.7 | CHO-K1 HTRF cnt 47.3
O=c1c([N+](=O)[O-])cccn1Cc1ccccc1Cl	OX1R antag-1 79 | OX1R HTRF conf inactive | CHO-K1 HTRF cnt 27
O=C(CSCCN1C(=O)c2ccccc2C1=O)Nc1ccc2ccccc2c1	OX1R antag-1 81 | OX1R HTRF conf inactive | CHO-K1 HTRF cnt inactive
O=C(c1ccc(CSc2nc3ccncc3[nH]2)cc1)N1CCCCCC1	none
CCOC(=O)c1sc(NC(=O)Nc2ccccc2Cl)cc1C	OX1R antag-1 78 | OX1R HTRF conf inactive | CHO-K1 HTRF cnt inactive
O=C(c1cccs1)N1CCN(c2nc3ccccc3s2)CC1	OX1R antag-1 87 | OX1R HTRF conf inactive | CHO-K1 HTRF cnt inactive
CCC(O)c1c(-c2ccccc2)nn(C)c1Cl (stereo not drawn)	none
C[C@@H]1COC(=O)[C@@H](Cc2ccc(F)cc2)C/C=C\C[C@@H](CC(=O)NCCO)C(=O)N1	none
O=C(CN1C(=O)c2cccc3cccc(c23)C1=O)N1CCOCC1	OX1R antag-1 104 | OX1R HTRF conf inactive | CHO-K1 HTRF cnt 87
COc1ccc(N2CCN(c3nc4cc(C)ccc4cc3C=O)CC2)cc1	none
COc1ccc(-c2cc(=O)oc3cc(OCC(=O)Nc4ccc(CCO)cc4)ccc23)cc1	none
COc1ccc(NS(=O)(=O)c2cn(C)nc2C)cc1	none
O=C(O)CC(CC(=O)Nc1ccc(-n2ccc(C(F)(F)F)n2)cc1)c1ccccc1 (stereo not drawn)	none
Nc1nnc(-c2cc3ccccc3oc2=O)s1	OX1R antag-1 152 | OX1R HTRF conf inactive | CHO-K1 HTRF cnt 50
COc1cc2c(cc1OC)-c1c(OC)c(OC)cc3ccnc(c13)C2=O	OX1R antag-1 80 | OX1R HTRF conf inactive | CHO-K1 HTRF cnt 26
COC(=O)C1CN(C(=O)C(C)Oc2ccc(F)cc2)c2ccccc2O1 (stereo not drawn)	none
CN(C(=O)CSc1nc2ccc([N+](=O)[O-])cc2s1)C1CCS(=O)(=O)C1 (stereo not drawn)	OX1R antag-1 83.0 | OX1R HTRF conf 70.2 | CHO-K1 HTRF cnt 39.6
Cc1c(C(=O)Nc2ccc3c(c2)OCCO3)oc2ccc(Br)cc12	OX1R antag-1 82 | OX1R HTRF conf 76 | CHO-K1 HTRF cnt inactive
CCC(=O)Nc1ccccc1Nc1cc(C#N)c(C#N)cc1[N+](=O)[O-]	OX1R antag-1 active | OX1R HTRF conf 59.1 | CHO-K1 HTRF cnt 71.8
Cc1ccc(Oc2cnc3ccccc3n2)cc1	none
O=C(CNC(=O)c1ccc(Cl)cc1)OCC(=O)N1CCCC1	none
COc1ccc(C(NC(=O)CN2C(=O)NC3(CCc4ccccc43)C2=O)c2ccc(OC)cc2)cc1 (stereo not drawn)	none (no result: OX1R antag-1, CHO parental Ca, OX1R antag-2)
Cn1c(CNC(=O)C2CCC(=O)N(CCc3cccc(F)c3)C2)nc2ccccc21 (stereo not drawn)	none
CCCCN1C(=O)/C(=C2/Sc3ccc(OC)cc3N2CC)SC1=S	none
O=C(O)Cc1ccc(NC(=O)c2ccc3c(c2)C(=O)N(CC2CCCO2)C3=O)cc1 (stereo not drawn)	OX1R antag-1 79 | OX1R HTRF conf inactive | CHO-K1 HTRF cnt 43
C=CCNC(=O)CN1C(=O)c2cccc3cccc1c23	none

Compound activity: PubChem BioAssay, The Scripps Research Institute Molecular Screening Center
